The values that follow come from ChEMBL document CHEMBL1139865 (J Med Chem, 2007).

A word on the half-life: it is the time needed for the level to fall by half in the phase considered. As a reminder, the AUC is concentration integrated over time. By bioavailability is commonly meant dose-corrected exposure relative to a reference, in per cent.

A short description of data set [1]: Half life in dog at 3 mg/kg, po. To be noted: in vivo. In kind it is ADME, organism-based, Canis lupus familiaris. Also on record: dose 3 mg/kg, route oral. The method, boiled down:
(§1)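 Dog PK study using the HCl salt, dosed at 1 mg/kg iv or 3 mg/kg orally. Plasma drug levels were followed, and plasma DPP-4 activity was tracked alongside them.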

Data set [2] in a line: AUC in dog at 3 mg/kg, po. In kind it is ADME, organism-based, Canis lupus familiaris. On the set-up: dose 3 mg/kg, route oral. To be noted: plasma. The method, boiled down:
as §1

Data set [3] is described as follows: Clearance in dog at 1 mg/kg, iv and 3 mg/kg, po. To be noted: in vivo. It counts as ADME, organism-based, Canis lupus familiaris. Put shortly: as §1
A short description of data set [4]: Half life in dog at 1 mg/kg, iv. In kind it is ADME, organism-based, Canis lupus familiaris. On the set-up: dose 1 mg/kg, route intravenous. To be noted: in vivo. Put shortly: as §1
Data set [5] in a line: Volume of distribution at steady state in dog at 1 mg/kg, iv and 3 mg/kg, po. It counts as ADME, organism-based, Canis lupus familiaris. To be noted: in vivo, read-out: Vdss. Put shortly: as §1
Data set [6] in a line: Bioavailability in dog at 1 mg/kg, iv and 3 mg/kg, po. In kind it is ADME, organism-based, Canis lupus familiaris. As to conditions: in vivo. Put shortly: as §1
The species entered for data set [7] is Rattus norvegicus. In words: Improvement in glucose tolerance in Wistar fatty rat. In kind it is functional, organism-based. The method, boiled down:
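Glucose tolerance test in female Wistar fatty rats given the benzoate salt, with doses normalized to free base. Read-outs after an oral glucose load were plasma glucose, the baseline (0 min)-adjusted glucose AUC0–60min, and plasma immunoreactive insulin, including the level at 10 min. Data are mean and SD (n = 6), compared with control by one-tailed Williams'/Shirley-Williams' tests.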

The species named for data set [8] is Rattus norvegicus. In words: Increase in plasma insulin level in Wistar fatty rat. In kind it is functional, organism-based. The method, boiled down: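 Female Wistar fatty rats given a benzoate salt, with doses expressed as free base, then an oral glucose load. Plasma immunoreactive insulin read 10 min after the glucose load. Mean and SD, n = 6. Compared with control by one-tailed Williams' or Shirley-Williams' test, p ≤ 0.025.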

Data set [9] in a line: in vitro. As to conditions: rat.
A short description of data set [10]: in vitro. As to conditions: human.
The next data set is filed under the species Mus musculus. In words: Reduction in glucose excursion in mouse after oral glucose tolerance test. In kind it is functional, organism-based.
Data set [11] can be described thus: Clearance in rat at 1 mg/kg, iv and 10 mg/kg, po. In kind it is ADME, organism-based. As to conditions: in vivo. The method, boiled down: (§2)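 Rat PK study using the TFA salt. A single iv dose (1 mg/kg) and a separate oral dose (10 mg/kg) were given. Half-life was derived for each route, and CL and Vdss for the iv route. F (%) was calculated from the oral and iv exposure.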

A short description of data set [12]: Volume of distribution at steady state in rat at 1 mg/kg, iv and 10 mg/kg, po. To be noted: in vivo, read-out: Vdss. In kind it is ADME, organism-based. The method, boiled down: as §2
Data set [13] in a line: Half life in rat at 1 mg/kg, iv. In kind it is ADME, organism-based. On the set-up: dose 1 mg/kg, route intravenous. As to conditions: in vivo. Put shortly: as §2
A short description of data set [14]: AUC in rat at 10 mg/kg, po. It counts as ADME, organism-based. On the set-up: dose 10 mg/kg, route oral. As to conditions: plasma. The method, boiled down:
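Rat pharmacokinetics with the test article given as the TFA salt: 1 mg/kg iv and 10 mg/kg oral. Oral AUC comes from plasma concentrations after oral dosing. Half-lives, clearance, Vdss and oral bioavailability are derived from the same iv/oral pair.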

Data set [15] in a line: Half life in rat at 10 mg/kg, po. It counts as ADME, organism-based. Also on record: dose 10 mg/kg, route oral. To be noted: in vivo. The method, boiled down: as §2
Data set [16] is described as follows: Bioavailability in monkey at 1.1 mg/kg, iv and 10 mg/kg, po. It counts as ADME, organism-based, Macaca mulatta. To be noted: rhesus monkey, in vivo. Put shortly:
(§3)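 Monkey PK study using the benzoate salt, dosed at 1.1 mg/kg iv or 10 mg/kg orally. Plasma drug concentrations and plasma DPP-4 inhibition were measured. Parameters derived were iv and oral half-lives, oral AUC, CL, Vdss and F (%).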

Data set [17] in a line: Clearance in monkey at 1.1 mg/kg, iv and 10 mg/kg, po. It counts as ADME, organism-based, Macaca mulatta. As to conditions: rhesus monkey, in vivo. The method, boiled down:
as §3

Data set [18] in a line: AUC in monkey at 10 mg/kg, po. As to conditions: rhesus monkey, plasma. In kind it is ADME, organism-based, Macaca mulatta. On the set-up: dose 10 mg/kg, route oral. Put shortly: as §3
The nature of data set [19]: Half life in monkey at 10 mg/kg, po. As to conditions: rhesus monkey, in vivo. It counts as ADME, organism-based, Macaca mulatta. Also on record: dose 10 mg/kg, route oral. The method, boiled down: as §3
Data set [20] can be described thus: Half life in monkey at 1.1 mg/kg, iv. In kind it is ADME, organism-based, Macaca mulatta. Also on record: dose 1.1 mg/kg, route intravenous. To be noted: rhesus monkey, in vivo. Put shortly: as §3
Data set [21] in a line: Volume of distribution at steady state in monkey at 1.1 mg/kg, iv and 10 mg/kg, po. As to conditions: rhesus monkey, in vivo, read-out: Vdss. It counts as ADME, organism-based, Macaca mulatta. The method, boiled down: as §3

Active and inactive are the calls of the source. Where only a bound is given, the exact number is not on record here.

For `Cl.Cn1c(=O)cc(N2CCC[C@@H](N)C2)n(Cc2ccccc2C#N)c1=O`, the half-life was 3.04 h in data set [1] and 2.93 h in [4]. In addition, in [2], the AUC came out at 1610 ng·h/mL. Also, the clearance in [3] worked out at 23 mL/min/kg. Moreover, the Vd in data set [5] stood at 3.51 L/kg. Also, in data set [6], the bioavailability worked out at 68%.
For the compound `Cn1c(=O)cc(N2CCC[C@@H](N)C2)n(Cc2ccccc2C#N)c1=O`, the Activity result in the data set filed under Rattus norvegicus [7] was “Dose-dependent effect”. Further, in the data set filed under Rattus norvegicus [8], the result was Active.
Take `COc1cc2c(=O)n(Cc3ccccc3C#N)c(N3CCC[C@@H](N)C3)nc2cc1F`: the values for the half-life at 1 µM in “in vitro [9]” (liver microsomes) and in “in vitro [10]” (liver microsomes) were 0.583 h and 2.27 h, respectively.
Taken in the same sequence, the figures for `N#Cc1ccccc1Cn1c(N2CCC[C@@H](N)C2)nc2ccc(F)cc2c1=O` [listing 1 of 2 here] were 0.517 h and > 3.33 h.
`N#Cc1ccccc1Cn1c(N2CCC[C@@H](N)C2)nc2ccc(F)cc2c1=O` [listing 2 of 2 here]: the outcome in the data set filed under Mus musculus was Active.
With `N#Cc1ccccc1Cn1c(N2CCC[C@@H](N)C2)nc2c(Cl)cc(Cl)cc2c1=O`, the values for the half-life at 1 µM in “in vitro [9]” (microsomes) and in the data set “in vitro [10]” (microsomes) were 0.283 h and 1.07 h, respectively.
For the compound `N#Cc1ccccc1Cn1c(N2CCCC(N)C2)nc2c(Cl)cccc2c1=O` (configuration not stated), the half-life at 1 µM was 0.0617 h in the data set “in vitro [9]” (liver microsomes) and 1.33 h in the data set “in vitro [10]” (liver microsomes).
As for `N#Cc1ccccc1Cn1c(N2CCC[C@@H](N)C2)nc2ccc(Br)cc2c1=O`, the results for the half-life at 1 µM in the data set “in vitro [9]” (liver microsomes) and in “in vitro [10]” (liver microsomes) were 0.567 h and 1.88 h, respectively.
In the case of `N#Cc1ccccc1Cn1c(N2CCC[C@@H](N)C2)nc2ccccc2c1=O`, the half-life at 1 µM in the data set “in vitro [9]” (microsomes) was 0.0417 h; in “in vitro [10]” (microsomes), > 3.33 h.
As to `N#Cc1ccccc1Cn1c(N2CCC[C@@H](N)C2)nc2cc(N3CCOCC3)c(F)cc2c1=O`, the half-life at 1 µM turned out to be 0.102 h in “in vitro [9]” (liver microsomes) and 0.55 h in the data set “in vitro [10]” (liver microsomes).
Compound `N#Cc1ccccc1Cn1c(N2CCC[C@@H](N)C2)nc2ccc(F)cc2c1=O.O=C(O)C(F)(F)F` displayed a clearance in data set [11] of 20.6 mL/min/kg. Besides, the Vd in data set [12] is 2.87 L/kg. Also, the half-life in data set [13] was 2.6 h; in data set [15], 2.43 h. The AUC in data set [14] came to 7560 ng·h/mL.
Regarding `COc1ccc2nc(N3CCC[C@@H](N)C3)n(Cc3ccccc3C#N)c(=O)c2c1`, the half-life at 1 µM came to 0.167 h in the data set “in vitro [9]” (liver microsomes) and 1.37 h in “in vitro [10]” (liver microsomes).
In the case of `N#Cc1ccccc1Cn1c(N2CCC[C@@H](N)C2)nc2cccc(F)c2c1=O`, the half-life at 1 µM in “in vitro [9]” (microsomes) is 0.03 h; in the data set “in vitro [10]” (microsomes), 2.08 h.
Take `Cn1c(=O)cc(N2CCC[C@@H](N)C2)n(Cc2ccccc2C#N)c1=O.O=C(O)c1ccccc1` [ALOGLIPTIN BENZOATE]: in data set [16], the bioavailability is 87%. For the same compound, the clearance in data set [17] was determined as 8.81 mL/min/kg. The compound further returned an AUC in [18] of 16600 ng·h/mL. For the same compound, the half-life in data set [19] was 5.66 h; in data set [20], 5.74 h. Moreover, the Vd in [21] was found to be 2.6 L/kg.
`COc1cc2nc(N3CCC[C@@H](N)C3)n(Cc3ccccc3C#N)c(=O)c2cc1OC`: the half-life at 1 µM amounted to 1.78 h in “in vitro [9]” (liver microsomes) and 2.43 h in “in vitro [10]” (liver microsomes).
Taken in the same sequence, the figures for `N#Cc1ccccc1Cn1c(N2CCC[C@@H](N)C2)nc2ccc(Cl)cc2c1=O` were 0.667 h and > 3.33 h.
